Among the data in ChEMBL document CHEMBL2163264, “Identification and synthesis of substituted pyrrolo[2,3-d]pyrimidines as novel firefly luciferase inhibitors” (Bioorg Med Chem, 2012) are inhibition, Ki and IC50 values, retold here.

Calls of active or inactive are those of the source. No cut-off for these calls is given here.

For one experiment, the target named is Luciferin 4-monooxygenase (Photinus pyralis) (UniProt P08659). Nature of the experiment: Uncompetitive inhibition of Photinus pyralis luciferase using 50 uM D-luciferin as substrate after 20 mins by Lineweaver-Burk plot in presence of 25 to 500 uM ATP. The gist of the method: (§1)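 ATP-dependence kinetics: 32 nM P. pyralis luciferase in pH 7.8 glycine-Tris/EDTA/MgSO4 buffer, preincubated 20 min with inhibitor in the dark at room temperature. ATP varied 25–500 µM with D-luciferin fixed at 50 µM, read by bioluminescence. Double-reciprocal plots were examined. Apparent Km and Vmax came from nonlinear Michaelis–Menten fitting. Three independent assays in triplicate.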
Luciferin 4-monooxygenase (Photinus pyralis), sequence (P08659 whole entry): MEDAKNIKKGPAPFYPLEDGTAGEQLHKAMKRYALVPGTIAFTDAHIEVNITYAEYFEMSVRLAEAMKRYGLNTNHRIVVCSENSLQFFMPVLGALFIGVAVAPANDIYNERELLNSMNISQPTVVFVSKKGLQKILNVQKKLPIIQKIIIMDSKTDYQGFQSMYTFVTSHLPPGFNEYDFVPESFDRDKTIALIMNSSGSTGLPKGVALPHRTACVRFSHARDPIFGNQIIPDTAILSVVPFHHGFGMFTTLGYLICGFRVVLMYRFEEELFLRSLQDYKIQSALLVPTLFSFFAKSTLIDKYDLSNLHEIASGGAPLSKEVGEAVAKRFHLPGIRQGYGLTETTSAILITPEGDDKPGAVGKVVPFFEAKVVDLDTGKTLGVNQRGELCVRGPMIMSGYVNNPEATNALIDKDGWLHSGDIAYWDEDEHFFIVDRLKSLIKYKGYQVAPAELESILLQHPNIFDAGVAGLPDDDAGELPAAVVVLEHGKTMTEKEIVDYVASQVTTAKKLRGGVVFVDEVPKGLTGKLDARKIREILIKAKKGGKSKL
As to `CC(C)n1ccc2c(Oc3ccc(N)cc3)ncnc21`, the inhibition entry is “Active”.

The target in the next experiment is T1, Luciferin 4-monooxygenase (Photinus pyralis, UniProt P08659). As to the kind of experiment: Uncompetitive inhibition of Photinus pyralis luciferase using 50 uM D-luciferin as substrate after 20 mins by nonlinear regression analysis in presence of 25 to 500 uM ATP. The method, boiled down: as §1
T1 sequence (P08659 whole entry): as above
For `CC(C)n1ccc2c(Oc3ccc(N)cc3)ncnc21`, the Ki came to 340 nM.

The next experiment deals with T1, Luciferin 4-monooxygenase. Nature of the experiment: Competitive inhibition of Photinus pyralis luciferase using 3.125 to 200 uM D-luciferin as substrate after 20 mins by Michaelis-Menten plot in presence of 250 uM ATP. The method, boiled down:
(§2)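 Photinus pyralis firefly luciferase (32 nM) in buffer A (1 M glycine-Tris, 10 mM EDTA, 100 mM MgSO4, pH 7.8) preincubated with inhibitor or buffer 20 min in the dark at room temperature. D-luciferin varied 3.125–200 µM with ATP fixed at 250 µM. Luminescence read. Apparent Km and Vmax from nonlinear Michaelis–Menten fit. Three independent assays in triplicate.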
With `CC(C)n1ccc2c(Oc3ccc(N)cc3)ncnc21`, the Ki is 1430 nM.

The target in the next experiment is T1, Luciferin 4-monooxygenase. Nature of the experiment: Mixed-type inhibition of Photinus pyralis luciferase using D-luciferin as substrate after 20 mins by Michaelis-Menten plot. The method, boiled down:
as §2
In turn, `CC(C)n1ccc2c(Oc3ccc(N)cc3)ncnc21` showed a Ki of 220 nM.

A further experiment concerns the target Luciferin 4-monooxygenase (Photinus pyralis) (UniProt P08659). As to the kind of experiment: Mixed-type inhibition of Photinus pyralis luciferase using D-luciferin as substrate at 10 uM after 20 mins by bioluminescence assay.
For `CCOC(=O)Cn1ccc2c(Oc3ccc(N)cc3)ncnc21`, the inhibition stood at 33%.

For `Nc1ccc(Oc2ncnc3[nH]ccc23)cc1`, the inhibition was determined as 19%.

In turn, `Nc1ccc(Oc2ncnc3c2ccn3Cc2ccccc2)cc1` displayed an inhibition of 46%.

`Cn1ccc2c(Oc3ccc(N)cc3)ncnc21` registered an inhibition of 48%.

Compound `NC(=O)Cn1ccc2c(Oc3ccc(N)cc3)ncnc21` showed an inhibition of 21%.

Turning to `Nc1ccc(Oc2ncnc3c2ccn3Cc2ccc(C(F)(F)F)cc2)cc1`, the inhibition is 7%.

Compound `CC(C)n1ccc2c(Oc3ccc(N)cc3)nc(S(C)(=O)=O)nc21` registered an inhibition of 9%.

With `CSc1nc(Oc2ccc(N)cc2)c2ccn(C(C)C)c2n1`, the inhibition came to 31%.

Compound `COc1ccc(Cn2ccc3c(Oc4ccc(N)cc4)ncnc32)cc1` yielded an inhibition of 26%.

The target of another experiment is T1, Luciferin 4-monooxygenase. As to the kind of experiment: Mixed-type inhibition of Photinus pyralis luciferase using D-luciferin as substrate after 20 mins by bioluminescence assay. The method, boiled down:
as §2
`CC(C)n1ccc2c(Oc3cccc(N)c3)ncnc21` gave an IC50 of 14700 nM.

For the compound `CC(C)(C)Cn1ccc2c(Oc3ccc(N)cc3)ncnc21`, half-maximal inhibition (IC50) required 80 nM.

Consider `CCn1ccc2c(Oc3ccc(N)cc3)ncnc21`, for which the IC50 stood at 3510 nM.

Compound `CC(C)=CCn1ccc2c(Oc3ccc(N)cc3)ncnc21` gave an IC50 of 7530 nM. This IC50 is about 2.1-fold higher than that of the compound before.

As for `C=C(C)Cn1ccc2c(Oc3ccc(NC)cc3)ncnc21`, half-maximal inhibition (IC50) required 60 nM.

`C=C(C)Cn1ccc2c(Oc3ccc(N(C)C)cc3)ncnc21` came in with an IC50 of 90 nM. This IC50 is about 1.5-fold higher than that of the compound before.

The compound `CC(C)CCn1ccc2c(Oc3ccc(N)cc3)ncnc21` returned an IC50 of 6460 nM.

Compound `CN(C)c1ccc(Oc2ncnc3c2ccn3CC(C)(C)C)cc1` yielded an IC50 of 120 nM. Compared with the last compound, the IC50 is about 54-fold lower.

`C=C(C)Cn1ccc2c(Oc3ccc(N)cc3)ncnc21` showed an IC50 of 120 nM.

For `C=CCn1ccc2c(Oc3ccc(N)cc3)ncnc21`, the IC50 came out at 2240 nM.

As to `CC(C)Cn1ccc2c(Oc3ccc(N)cc3)ncnc21`, the midpoint of inhibition, the IC50, lay at 310 nM. Against the preceding compound, the IC50 is about 7.2-fold lower.

`CC(C)n1ccc2c(Oc3ccc(N)cc3)nc(N)nc21`: the IC50 is 10800 nM.

For `CC(C)n1ccc2c(Oc3ccccc3N)ncnc21`, the IC50 is 7300 nM.

For `CNc1ccc(Oc2ncnc3c2ccn3C(C)C)cc1`, the IC50 came out at 130 nM.

With `Nc1ccc(Oc2ncnc3c2ccn3C2CCCC2)cc1`, the IC50 was 290 nM.

`CNc1ccc(Oc2ncnc3c2ccn3CC(C)(C)C)cc1`: half-maximal inhibition (IC50) was put at 70 nM.

`CC(C)n1ccc2c(Oc3ccc(N(C)C)cc3)ncnc21` returned an IC50 of 180 nM.

Take `C=C=Cn1ccc2c(Oc3ccc(N)cc3)ncnc21`: half-maximal inhibition (IC50) was put at 9430 nM.

Consider `CC(C)n1ccc2c(Oc3ccc(N)cc3)ncnc21`, for which it took 360 nM to reach half-maximal inhibition (IC50).

As usually defined, the inhibition is the percentage by which the read-out fell short of the control. What is called Ki is a measure of affinity in units of concentration, obtained from inhibition or displacement. The IC50 is the point on the concentration scale where inhibition reaches its midpoint.
